From ChEMBL document CHEMBL1124622, “Synthesis and antiviral activity of 3'-C-cyano-3'-deoxynucleosides” (J Med Chem, 1989)
Values after ≈ are worked out from the molar mass of the structure shown.

Legend:
[1] = test system: Moloney murine sarcoma virus; experiment: In vitro effective dose against Moloney murine sarcoma virus induced transformation of C3H embryo fibroblast cells.; format: functional; conditions: read-out: ED50 (the source's name)
Procedure, shortened: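 C3H mouse embryo cells are seeded at 20 000 cells/mL per well and grown 24 h. They are infected with 80 foci-forming units of Moloney MSV for 90 min, then given fresh medium with varying compound concentrations. Transformation is examined microscopically after 6-7 days. ED50 is the dose giving a 50% reduction in transformation.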

[2] = In vitro minimum cytotoxic concentration in C3H embryo fibroblast cells.; format: functional; conditions: Mus musculus
Procedure, shortened: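 Minimal cytotoxic concentration in C3H mouse embryo cells, run in the same 48-well setup as the MSV transformation assay: the concentration producing microscopically visible alteration of cell morphology.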

[3] = Minimum cytotoxic concentration in HeLa cell cultures; format: cell-based; conditions: human, HeLa cells
HeLa [4] = experiment: Minimum inhibitory concentration against Vesicular stomatitis virus in HeLa cell cultures; format: functional; conditions: Homo sapiens
Procedure, shortened: (§1)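 Confluent HeLa, Vero or primary rabbit kidney cell cultures in microtiter trays are inoculated with 100 CCID50 of virus. After 1 h adsorption, residual virus is removed and cells are incubated with varying compound concentrations. Cytopathogenicity is recorded once it is complete in untreated virus-infected controls. MIC is the concentration inhibiting virus-induced cytopathogenicity.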

HeLa [5] = experiment: Minimum inhibitory concentration against polio virus 1 in HeLa cell cultures; format: functional; conditions: Homo sapiens; procedure, shortened: as §1
Homo sapiens = organism: Homo sapiens; experiment: Cytotoxic dose against uninfected human MT-4 cell; format: functional; conditions: MT4, read-out: CD50 (the source's name)
Procedure, shortened: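 Cytotoxicity counterpart of the HIV assay: uninfected human MT-4 lymphocytes exposed to the compounds. CD50 is the dose that reduces viability of these uninfected cells by 50%.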

[6] = test system: Human immunodeficiency virus 1; experiment: Effective dose against HIV-1 induced cytopathogenicity in human MT-4 cell.; format: functional; conditions: Human immunodeficiency virus 1, MT4; read-out: ED50 (the source's name)
Procedure, shortened: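 HIV (HTLV-III_B) is taken from the culture supernatant of a persistently infected HUT-78 line. Human MT-4 lymphocytes are infected and the assay scores inhibition of virus-induced cytopathogenicity. ED50 is the dose giving 50% protection of MT-4 cells against the viral cytopathic effect.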

[7] = Minimum cytotoxic concentration in primary rabbit kidney cell cultures; format: cell-based, Oryctolagus cuniculus; conditions: primary rabbit kidney cells
Coxsackievirus B4 = experiment: Minimum inhibitory concentration against Coxsackie virus B4 in Vero cell cultures; format: functional; conditions: Enterovirus B; procedure, shortened: as §1
Semliki Forest virus = experiment: Minimum inhibitory concentration against forest virus in Vero cell cultures; format: functional; procedure, shortened: as §1
Sindbis virus = experiment: Minimum inhibitory concentration against Sindbis virus in Vero cell cultures; format: functional; procedure, shortened: as §1
Human respirovirus 3 = experiment: Minimum inhibitory concentration against parainfluenza 3 virus in Vero cell cultures; format: functional; procedure, shortened: as §1
[8] = test system: Mammalian orthoreovirus 1; experiment: Minimum inhibitory concentration against reovirus in Vero cell cultures; format: functional; procedure, shortened: as §1
Vaccinia virus = experiment: (§2) Minimum inhibitory concentration against Vaccinia virus in primary rabbit kidney cell cultures; format: functional; conditions: Orthopoxvirus vaccinia; procedure, shortened: as §1
[9] = test system: Vesicular stomatitis virus; experiment: (§3) Minimum inhibitory concentration against Vesicular stomatitis virus in primary rabbit kidney cell cultures; format: functional; procedure, shortened: as §1
HeLa [10] = experiment: Minimum inhibitory concentration against Coxsackie virus B4 in HeLa cell cultures; format: functional; conditions: Homo sapiens; procedure, shortened: as §1
[11] = Minimum cytotoxic concentration in Vero cell cultures; format: cell-based; conditions: chlorocebus sabaeus, Vero cells
Oryctolagus cuniculus [12] = organism: Oryctolagus cuniculus; experiment: Minimum inhibitory concentration against Herpes simplex virus 1(KOS) in primary rabbit kidney cell cultures; format: functional; procedure, shortened: as §1
Oryctolagus cuniculus [13] = organism: Oryctolagus cuniculus; experiment: Minimum inhibitory concentration against Herpes simplex virus 2 (G) in primary rabbit kidney cell cultures; format: functional; procedure, shortened: as §1
Oryctolagus cuniculus [14] = organism: Oryctolagus cuniculus; experiment: as §2; format: functional; procedure, shortened: as §1
Oryctolagus cuniculus [15] = organism: Oryctolagus cuniculus; experiment: as §3; format: functional; procedure, shortened: as §1
Oryctolagus cuniculus [16] = organism: Oryctolagus cuniculus; experiment: Minimum cytotoxic concentration in primary rabbit kidney cell cultures

| Structure (SMILES) | EC50 [1] [µg/mL] | MCC [2] [µg/mL] | MCC [3] [µg/mL] | MIC (HeLa [4]) [µg/mL] | MIC (HeLa [5]) [µg/mL] | CC50 (Homo sapiens) [µM] | EC50 [6] [µM] | MCC [7] [µg/mL] | MIC (Coxsackievirus B4) [µg/mL] | MIC (Semliki Forest virus) [µg/mL] | MIC (Sindbis virus) [µg/mL] | MIC (Human respirovirus 3) [µg/mL] | MIC [8] [µg/mL] | MIC (Vaccinia virus) [µg/mL] | MIC [9] [µg/mL] | MIC (HeLa [10]) [µg/mL] | MCC [11] [µg/mL] | also measured |
| --- | --- | --- | --- | --- | --- | --- | --- | --- | --- | --- | --- | --- | --- | --- | --- | --- | --- | --- |
| CC(C)(C)[Si](C)(C)OC[C@H]1O[C@@H](n2cnc3c(N)ncnc32)[C@H](O[Si](C)(C)C(C)(C)C)[C@@H]1C#N | > 1.6 | 8 | 400 | 150 (≈ 297 µM) | > 200 | 5.1 | 2.1 | 10 | > 4 | > 4 | > 4 | > 4 | > 4 | > 4 | > 4 | > 200 | 10 | – |
| CC(C)(C)[Si](C)(C)OC[C@H]1O[C@@H](n2ccc(=O)[nH]c2=O)[C@H](O[Si](C)(C)C(C)(C)C)[C@@H]1C#N | 5.6 (≈ 11.6 µM) | > 8 | > 40 | > 10 | > 10 | 6.6 | 3.2 | > 10 | > 4 | > 4 | > 4 | > 4 | > 4 | > 4 | > 4 | > 10 | > 10 | – |
| Cc1cn([C@H]2C[C@H](C#N)[C@@H](CO)O2)c(=O)[nH]c1=O | > 16 | 80 | 200 | > 100 | > 100 | 30 | > 16 | 100 | > 10 | > 10 | > 10 | > 10 | > 10 | 20 (≈ 79.6 µM) | > 40 | > 100 | > 10 | – |
| N#C[C@H]1[C@@H](O)[C@H](n2ccc(=O)[nH]c2=O)O[C@@H]1CO | > 200 | > 200 | > 200 | > 200 | > 200 | 147 | > 80 | > 200 | > 100 | > 100 | > 100 | > 100 | > 100 | > 200 | > 200 | > 200 | > 200 | – |
| CC(C)(C)[Si](C)(C)OC[C@H]1O[C@@H](n2ccc(=O)[nH]c2=O)[C@H](O[Si](C)(C)C(C)(C)C)[C@H]1C#N | 2.2 (≈ 4.57 µM) | > 3.2 | 4 | > 1 | > 4 | 1.6 | > 6.04 | > 4 | > 1 | > 1 | > 1 | > 1 | > 1 | > 1 | > 1 | > 4 | 4 | – |
| N#C[C@@H]1[C@@H](O)[C@H](n2cnc3c(N)ncnc32)O[C@@H]1CO | 6.6 (≈ 23.9 µM) | > 40 | 400 | 150 (≈ 543 µM) | > 200 | 2.9 | > 1.6 | 200 | 100 (≈ 362 µM) | 20 (≈ 72.4 µM) | 10 (≈ 36.2 µM) | 70 (≈ 253 µM) | > 100 | 4 (≈ 14.5 µM) | > 200 | > 200 | 200 | – |
| Cc1cn([C@H]2C[C@@H](C#N)[C@@H](CO)O2)c(=O)[nH]c1=O | > 250 | > 250 | > 400 | > 400 | > 400 | > 250 | > 250 | > 400 | > 400 | > 400 | > 400 | > 200 | > 200 | > 400 | > 400 | > 400 | > 400 | – |
| N#C[C@@H]1[C@@H](O)[C@H](n2ccc(=O)[nH]c2=O)O[C@@H]1CO | 260 (≈ 1030 µM) | 400 | > 400 | > 200 | > 200 | > 400 | > 400 | > 200 | > 200 | > 200 | > 200 | > 200 | > 200 | 4 (≈ 15.8 µM) | > 200 | > 200 | 400 | – |
| Cc1cn(C2C=C(C#N)C(CO)O2)c(=O)[nH]c1=O (centres undefined) | 191 (≈ 766 µM) | > 250 | 400 | 150 (≈ 602 µM) | > 200 | 24 | > 50 | 200 | > 100 | > 40 | > 100 | > 40 | > 40 | > 100 | > 100 | > 200 | > 100 | – |
| N#CC1C(CO)OC(n2ccc(N)nc2=O)C1O (centres undefined) | 43 (≈ 170 µM) | > 200 | 100 | 70 (≈ 278 µM) | > 40 | 22.7 | > 10 | > 100 | > 100 | > 100 | > 100 | > 100 | > 100 | 40 (≈ 159 µM) | > 100 | > 40 | 200 | – |
| CC(C)(C)[Si](C)(C)OCC1OC(n2ccc(N)nc2=O)C(O[Si](C)(C)C(C)(C)C)C1C#N (centres undefined) | > 1.6 | 8 | > 4 | > 1 | > 1 | 6.1 | > 3.2 | > 10 | > 4 | > 4 | > 4 | > 4 | > 4 | > 4 | > 4 | > 1 | 10 | – |
| Cc1cn(C2CC(C#N)C(CO[Si](C)(C)C(C)(C)C)O2)c(=O)[nH]c1=O (centres undefined) | > 16 | 80 | 100 | > 40 | > 40 | 31 | > 16 | > 100 | > 100 | > 100 | > 100 | > 100 | 20 (≈ 54.7 µM) | > 40 | > 40 | > 40 | > 100 | – |
| Cc1cn(C2OC(CO)C(C#N)C2O)c(=O)[nH]c1=O (centres undefined) | > 250 | > 250 | > 400 | > 200 | > 200 | 232 | > 250 | 400 | > 100 | 300 (≈ 1120 µM) | 150 (≈ 561 µM) | > 100 | > 200 | 150 (≈ 561 µM) | > 200 | > 200 | > 200 | – |
| CC(=O)Nc1ccn(C2OC(CO[Si](C)(C)C(C)(C)C)C(C#N)C2O[Si](C)(C)C(C)(C)C)c(=O)n1 (centres undefined) | 2.2 (≈ 4.21 µM) | > 3.2 | > 4 | > 1 | > 4 | 4.8 | > 3.2 | > 4 | > 4 | > 4 | > 4 | > 4 | > 4 | > 1 | > 1 | 2 (≈ 3.83 µM) | > 4 | – |
| Nc1nccc2c1ncn2[C@@H]1C[C@H](CO)[C@@H](O)[C@H]1O [3-DEAZAARISTEROMYCIN A] | – | – | > 400 | 1 (≈ 3.78 µM) | > 400 | – | – | > 400 | 100 (≈ 378 µM) | > 400 | 300 (≈ 1140 µM) | 4 (≈ 15.1 µM) | 7 (≈ 26.5 µM) | 2 (≈ 7.57 µM) | 0.7 (≈ 2.65 µM) | > 400 | 400 | – |
| NC(=O)c1ncn([C@@H]2O[C@H](CO)[C@@H](O)[C@H]2O)n1 [RIBAVIRIN] | – | – | > 200 | 20 (≈ 81.9 µM) | 70 (≈ 287 µM) | – | – | – | 100 (≈ 409 µM) | 300 (≈ 1230 µM) | 70 (≈ 287 µM) | 40 (≈ 164 µM) | 70 (≈ 287 µM) | – | – | 70 (≈ 287 µM) | > 400 | MIC (Oryctolagus cuniculus [12]): > 400 µg/mL; MIC (Oryctolagus cuniculus [13]): > 400 µg/mL; MIC (Oryctolagus cuniculus [14]): 10 µg/mL (≈ 40.9 µM); MIC (Oryctolagus cuniculus [15]): 300 µg/mL (≈ 1230 µM); MCC (Oryctolagus cuniculus [16]): > 400 µg/mL |
| Nc1ncnc2c1ccn2[C@@H]1O[C@H](CO)[C@@H](O)[C@H]1O [TUBERCIDIN] | – | – | > 0.4 | 0.07 (≈ 0.263 µM) | 0.4 (≈ 1.5 µM) | – | – | – | > 0.1 | > 0.1 | 0.2 (≈ 0.751 µM) | > 0.1 | > 0.1 | 0.1 (≈ 0.376 µM) | 0.07 (≈ 0.263 µM) | 0.4 (≈ 1.5 µM) | 0.4 | MCC (Oryctolagus cuniculus [16]): > 0.4 µg/mL |
